Test results from PMC5598389 (Toxicology Reports, 2015).
“And” between values parts separate entries of the source, which are not always exact repeats. Equal entries are not always repeated. “Also recorded” adds a separate entry of the source.

Key:
[1] = tested on: human peripheral blood lymphocytes (HPBL); assay: In vitro chromosome aberration test
[2] = In vitro metabolism in liver microsomes; assay type: in vitro ADME; details: Human (60 min), positive ionization
[3] = Pharmacokinetics after single iv or oral S2227 in dogs; assay type: in vivo, beagle dogs; details: for AUC0-last ratio M179/S2227 / AUC0-last/dose: Dog (M); for AUC(0-t) / Cmax / Tmax / half-life: male, beagle, dog; for AUC(0-t) / Cmax / Tmax / half-life / AUC0-last/dose: plasma
[4] = In vitro metabolism in liver microsomes; assay type: in vitro ADME, Sprague-Dawley rat; details: Rat (20 min), positive ionization
[5] = tested on: liver cells; assay: In vivo alkaline comet assay, liver; parameters: species or system CD-1 mice; details: males: 125, 250, 500 mg/kg bw; females: 250, 500, 1000 mg/kg bw (oral)
Summary of the method: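 Run on the same Crl:CD-1(ICR) mice as the micronucleus study, 5/sex/group. Animals received the salt of the secondary amine hydrolysis product by oral gavage for three consecutive days, with 1% methylcellulose as vehicle control. Liver cells were analysed by alkaline single-cell gel electrophoresis, scoring % tail DNA and counting "clouds" (hedgehogs) against vehicle controls.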

[6] = Pharmacokinetics after single iv or oral S2227 in rats; assay type: in vivo, Sprague-Dawley rats; details: for AUC(0-t) / Cmax / Tmax / half-life: Sprague-Dawley, rat; for AUC(0-t) / Cmax / Tmax / half-life / AUC0-last/dose: plasma
Summary of the method: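 IV dosing: 4 male and 4 female Sprague-Dawley rats given a 1 mg/kg bolus in PEG 400, with blood sampled at about 0, 2, 5, 10 and 30 min and 1, 2, 4 and 8 h. Oral dosing: 4/sex/group gavaged at 10, 30 or 100 mg/kg in 1% methylcellulose, with blood sampled at about 0, 15 and 30 min and 1, 2, 4, 8 and 24 h. Plasma was assayed for parent and metabolites.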

[7] = tested on: S. typhimurium strains TA98, TA100, TA1535, TA1537 and E. coli strain WP2 uvrA; assay: Bacterial reverse mutation test; assay type: cell-based; details: 50-5000 μg/plate, initial and confirmatory plate incorporation, ±S9
Summary of the method: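 OECD 471 design, run with and without Aroclor 1254-induced male Sprague-Dawley rat liver S9 (9000 × g fraction). The parent compound was tested by plate incorporation and pre-incubation at 63–1000 µg/plate. The secondary amine hydrolysis product (hydrochloride) was tested by plate incorporation only, in an initial toxicity-mutation phase and a confirmatory phase, at nominal 50–5000 µg/plate. Positive and vehicle controls ran concurrently.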

[8] = Pharmacokinetics of S2227 and M179 hydrochloride in mice; assay type: in vivo, male CD-1 mice; details: male, CD-1, mouse, plasma, po
Summary of the method: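 Two groups of 28 male Crl:CD-1(ICR) mice were gavaged with a 1% methylcellulose suspension of either parent (30 mg/kg) or the equimolar secondary amine hydrochloride (20 mg/kg). Blood was taken by cardiac puncture from 4 mice/group/time point at about 15 and 30 min and 1, 2, 4, 8 and 24 h. Plasma levels of parent and metabolites gave Cmax and AUClast.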

[9] = In vitro metabolism in liver microsomes; assay type: in vitro ADME; details: Dog (60 min), positive ionization
[10] = In vitro metabolism in liver microsomes; assay type: in vitro ADME, Gottingen pig; details: Pig (10 min), positive ionization
[11] = tested on: bone marrow polychromatic erythrocytes; assay: In vivo micronucleus assay, bone marrow PCEs; parameters: species or system CD-1 mice; details: males: 125, 250, 500 mg/kg bw; females: 250, 500, 1000 mg/kg bw (oral)
Summary of the method: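 Crl:CD-1(ICR) mice were gavaged for three consecutive days in 1% methylcellulose at 10 mL/kg. Dose-range phases used 3/sex/group: parent at 500–2000 mg/kg, amine salt at 125–2000 mg/kg/day. Definitive phases used 6/sex (parent) or 5/sex (amine), with MMS 40 mg/kg/day as positive control. Micronuclei were scored in 2000 bone marrow PCEs per animal, and the PCE/total erythrocyte ratio was used for cytotoxicity.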

[12] = target: CYP2C19 (Homo sapiens, UniProt P33261); details: 10 μM, spectrofluorimetric substrates; ref Arthur, unpublished results; cited from earlier work
[13] = 28-day and 22-week rat and 28-day dog studies; cited from earlier work

CYP2C19, sequence (P33261 whole entry): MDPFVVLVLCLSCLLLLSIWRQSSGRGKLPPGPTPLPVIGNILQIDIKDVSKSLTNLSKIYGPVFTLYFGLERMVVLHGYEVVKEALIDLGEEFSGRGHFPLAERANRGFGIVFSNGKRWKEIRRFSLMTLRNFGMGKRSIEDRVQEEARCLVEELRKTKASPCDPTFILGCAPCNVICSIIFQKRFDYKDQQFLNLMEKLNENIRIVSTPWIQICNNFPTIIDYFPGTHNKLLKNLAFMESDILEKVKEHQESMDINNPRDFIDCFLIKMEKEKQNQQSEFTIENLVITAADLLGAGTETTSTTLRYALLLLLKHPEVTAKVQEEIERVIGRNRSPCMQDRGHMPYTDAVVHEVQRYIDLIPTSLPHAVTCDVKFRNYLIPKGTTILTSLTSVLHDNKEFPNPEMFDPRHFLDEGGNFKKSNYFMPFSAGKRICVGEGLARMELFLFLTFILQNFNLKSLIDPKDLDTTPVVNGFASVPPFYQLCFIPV

## c1csc(CNc2cc[nH]n2)c1 [M179, N-(2-thienylmethyl)-1H-pyrazol-3-amine]
[1]; 280-2160 μg/mL 4 h -S9, 100-1840 μg/mL 4 h +S9, 25-280 μg/mL 20 h -S9
  Chromosome aberration (in vitro): Positive (4 h,⿿S9)
[1]; S9-activated test system
  induction of structural aberrations: negative
[1]; non-activated and S9-activated test systems
  induction of numerical aberrations: negative
[1]; non-activated test system
  induction of structural aberrations: positive
[2]
  relative EIC peak area (%) compared to S2227 peak area at T = 0 min: 0.91%
[3]; S2227 iv 1.0 mg/kg
  AUC0-last ratio M179/S2227: 0.007
[3]; S2227 oral gavage 10 mg/kg
  AUC0-last ratio M179/S2227: 0.187
[3]; S2227 oral gavage 30 mg/kg
  AUC0-last ratio M179/S2227: 0.139
[3]; S2227 oral gavage 100 mg/kg
  AUC0-last ratio M179/S2227: 0.243
[3]; iv, 1 mg/kg
  AUC(0-t): 6.63 ± 0.9 ng·h/mL
  Cmax: 5.2 ± 0.9 ng/mL
  Tmax: 0.5 h
  half-life: 1.1 h
[3]; po, 10 mg/kg
  AUC(0-t): 22.2 ± 8.78 ng·h/mL
  Cmax: 10.2 ± 4.84 ng/mL
  Tmax: 4.67 h
  half-life: 4.77 h
[3]; po, 30 mg/kg
  AUC(0-t): 31 ± 15.4 ng·h/mL
  Cmax: 6.81 ± 2.15 ng/mL
  Tmax: 1 h
  half-life: 2.27 h
[3]; po, 100 mg/kg
  AUC(0-t): 171 ± 144 ng·h/mL
  Cmax: 129 nM and 23.1 ng/mL
  Tmax: 10 h
  half-life: 4.69 h
[3]; dosed S2227 iv 1.0 mg/kg
  AUC0-last/dose: 6.63 ng·h/mL/mg/kg
[3]; dosed S2227 oral gavage 10 mg/kg
  AUC0-last/dose: 2.22 ng·h/mL/mg/kg
[3]; dosed S2227 oral gavage 30 mg/kg
  AUC0-last/dose: 1.03 ng·h/mL/mg/kg
[3]; dosed S2227 oral gavage 100 mg/kg
  AUC0-last/dose: 1.71 ng·h/mL/mg/kg
[4]
  relative EIC peak area (%) compared to S2227 peak area at T = 0 min: 6.47%
[5]
  DNA damage (in vivo), liver Comet assay: negative (non-DNA damaging); also recorded: Negative
[6]; S2227 iv 1.0 mg/kg, Rat (F)
  AUC0-last ratio M179/S2227: 0.042
[6]; S2227 iv 1.0 mg/kg, Rat (M)
  AUC0-last ratio M179/S2227: 0.040
[6]; S2227 oral gavage 10 mg/kg, Rat (F)
  AUC0-last ratio M179/S2227: 48.9
[6]; S2227 oral gavage 10 mg/kg, Rat (M)
  AUC0-last ratio M179/S2227: 155
[6]; S2227 oral gavage 30 mg/kg, Rat (F)
  AUC0-last ratio M179/S2227: 86.2
[6]; S2227 oral gavage 30 mg/kg, Rat (M)
  AUC0-last ratio M179/S2227: 98.6
[6]; S2227 oral gavage 100 mg/kg, Rat (F)
  AUC0-last ratio M179/S2227: 38.1
[6]; S2227 oral gavage 100 mg/kg, Rat (M)
  AUC0-last ratio M179/S2227: 69.9
[6]; female, iv, 1 mg/kg
  AUC(0-t): 12.6 ± 5.02 ng·h/mL
  Cmax: 14 ± 4.84 ng/mL
  Tmax: 0.13 h
  half-life: 0.82 h
[6]; female, po, 10 mg/kg
  AUC(0-t): 384 ± 267 ng·h/mL
  Cmax: 407 ± 289 ng/mL
  Tmax: 0.44 h
  half-life: 1.02 h
[6]; female, po, 30 mg/kg
  AUC(0-t): 2510 ± 1700 ng·h/mL
  Cmax: 1540 ± 1050 ng/mL
  Tmax: 0.75 h
  half-life: 1.06 h
[6]; female, po, 100 mg/kg
  AUC(0-t): 5980 ± 745 ng·h/mL
  Cmax: 1770 ± 457 ng/mL
  Tmax: 0.83 h
  half-life: 1.84 h
[6]; male, iv, 1 mg/kg
  AUC(0-t): 8.78 ± 1.97 ng·h/mL
  Cmax: 15.1 ± 3.23 ng/mL
  Tmax: 0.11 h
  half-life: 0.28 h
[6]; male, po, 10 mg/kg
  AUC(0-t): 254 ± 102 ng·h/mL
  Cmax: 189 ± 94.5 ng/mL
  Tmax: 0.5 h
  half-life: 1.12 h
[6]; male, po, 30 mg/kg
  AUC(0-t): 614 ± 201 ng·h/mL
  Cmax: 290 ± 115 ng/mL
  Tmax: 0.75 h
  half-life: 1.29 h
[6]; male, po, 100 mg/kg
  AUC(0-t): 3500 ± 813 ng·h/mL
  Cmax: 5.64 µM and 1010 ng/mL
  Tmax: 1.13 h
  half-life: 1.83 h
[6]; dosed S2227 iv 1.0 mg/kg, Rat (F)
  AUC0-last/dose: 12.6 ng·h/mL/mg/kg
[6]; dosed S2227 iv 1.0 mg/kg, Rat (M)
  AUC0-last/dose: 8.78 ng·h/mL/mg/kg
[6]; dosed S2227 oral gavage 10 mg/kg, Rat (F)
  AUC0-last/dose: 38.4 ng·h/mL/mg/kg
[6]; dosed S2227 oral gavage 10 mg/kg, Rat (M)
  AUC0-last/dose: 25.4 ng·h/mL/mg/kg
[6]; dosed S2227 oral gavage 30 mg/kg, Rat (F)
  AUC0-last/dose: 83.7 ng·h/mL/mg/kg
[6]; dosed S2227 oral gavage 30 mg/kg, Rat (M)
  AUC0-last/dose: 20.5 ng·h/mL/mg/kg
[6]; dosed S2227 oral gavage 100 mg/kg, Rat (F)
  AUC0-last/dose: 59.8 ng·h/mL/mg/kg
[6]; dosed S2227 oral gavage 100 mg/kg, Rat (M)
  AUC0-last/dose: 35.0 ng·h/mL/mg/kg
[7]
  Reverse mutation (in vitro): not mutagenic; also recorded: Negative
[8]; 20 mg/kg
  AUC(0-t): 4370 ng·h/mL
[8]; 30 mg/kg
  AUC(0-t): 27.6 ng·h/mL
[9]
  relative EIC peak area (%) compared to S2227 peak area at T = 0 min: 10.26%
[10]
  relative EIC peak area (%) compared to S2227 peak area at T = 0 min: 37.29%
[11]
  Micronucleus formation (in vivo): did not induce micronuclei; also recorded: Negative

## CCNC(=O)C1CC(C)CCC1C(C)C (stereo not drawn) [FEMA 3455, N-ethyl-p-menthane-3-carboxamide]
[12]
  % inhibition of CYP2C19: 74%
[13]
  NOEL: 8 mg/kg/day
